Laboratory results published in paper PMC8359310 (British Journal of Clinical Pharmacology, 2020).

Assays:
[1] = tested on: breast cancer resistant protein (BCRP); experiment: In vitro inhibition of transporter BCRP by capmatinib; format: in vitro ADME; conditions: 400 mg twice daily
[2] = Capmatinib plasma concentrations in DDI and post‐DDI phase; format: in vivo, human; conditions: 400 mg twice daily
[3] = tested on: MET‐dysregulated advanced solid tumours; experiment: Antitumour activity by Investigator's assessment per RECIST 1.1; format: in vivo, human
Summary of the method: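 Adults (≥18 years) with refractory MET-dysregulated advanced solid tumours (amplification with gene copy number ≥4 by FISH or qPCR, IHC intensity +3 in ≥50% of tumour cells, or exon 14 deletion mutation). Test compound given orally at 400 mg twice daily, then continued on 21-day cycles. Investigator-read CT every 6 weeks. Patients stopping for other reasons were followed until progression, new therapy or death.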

Safety assessments = format: in vivo, human
[4] = Estimated maximum luminal concentration in the gut; set-up: species or system human; conditions: therapeutic dose 400 mg twice daily; dose/250 mL
p‐glycoprotein (P‐gp) = conditions: in vitro, cited from earlier work
[5] = tested on: breast cancer resistant protein (BCRP); conditions: in vitro, cited from earlier work
[6] = target: organic anion transporting polypeptide (OATP) 1B1; conditions: read-out: Ki for OATP1B1; in vitro; ref data on file; cited from earlier work
OATP1B3 = conditions: read-out: Ki for OATP1B3; in vitro; ref data on file; cited from earlier work
[7] = cited from earlier work
[8] = one of the capmatinib studies; ref data on file; cited from earlier work
[9] = regardless of study drug relationship

CNC(=O)c1ccc(-c2cnc3ncc(Cc4ccc5ncccc5c4)n3n2)cc1F [capmatinib]
maximum luminal gut concentration relative to Ki for BCRP [1]: > 300 fold
geometric mean predose concentration ([2]; Cycle 2 Day 1 (post‐DDI phase)): 529 ng/mL
geometric mean predose concentration ([2]; Day 22 (DDI phase)): 407 ng/mL
concentration at 2 h ([2]; human, oral): 3960 ng/mL
Best overall response: Progressive disease (PD) ([3]; all patients n = 32): 17 (53.1) n (%)
Best overall response: Unknown ([3]; all patients n = 32): 7 (21.9) n (%)
complete response (CR) or partial response (PR) ([3]; all patients n = 32): No patient
disease control rate (CR + PR + SD) ([3]; in vivo): 25%
patients with PD as best overall response ([3]; in vivo): 53.1%
patients with stable disease as best overall response ([3]; in vivo): 25%
patients with unknown response ([3]; in vivo): 21.9%
patients with AEs leading to study drug discontinuation (Safety assessments; all events grade 3/4): 9.4%
patients with treatment‐related AEs (Safety assessments; all grades): 78.1%
treatment‐related asthenia, patients (Safety assessments; all grades): 18.8%
treatment‐related dyspepsia, patients (Safety assessments; all grades): 15.6%
treatment‐related nausea, patients (Safety assessments; all grades): 34.4%
treatment‐related peripheral oedema, patients (Safety assessments; all grades): 12.5%
treatment‐related vomiting, patients (Safety assessments; all grades): 34.4%
nausea leading to dose adjustment or dose interruption, patients (Safety assessments; both Grade ≤2): 6.3%
alterations in the electrocardiograph (Safety assessments; in vivo): No clinically relevant alterations
on‐treatment deaths (Safety assessments; in vivo): 18.8%
on‐treatment deaths due to AE (respiratory tract infection) (Safety assessments; in vivo): 3.1%
on‐treatment deaths due to AEs with disease progression as contributing reason (Safety assessments; in vivo): 9.4%
on‐treatment deaths due to disease progression (Safety assessments; in vivo): 6.3%
other treatment‐related SAEs: anaemia, abdominal pain and malaise, each (Safety assessments; in vivo): 1 patient
patients who died during the study (Safety assessments; in vivo): 25.0%
patients with AEs requiring dose adjustment or study drug interruption (Safety assessments; in vivo): 40.6%
patients with treatment‐related Grade 3/4 AEs (Safety assessments; in vivo): 25.0%
patients with treatment‐related SAEs (Safety assessments; in vivo): 12.5%
treatment‐related Grade 3/4 vomiting, patients (Safety assessments; in vivo): 6.3%
treatment‐related SAE vomiting, patients (Safety assessments; in vivo): 9.4%
Abdominal pain upper, Grade 3/4 (Safety assessments; [9]): 0 n (%)
Abdominal pain upper, all grades (Safety assessments; [9]): 4 (12.5) n (%)
Abdominal pain, Grade 3/4 (Safety assessments; [9]): 1 (3.1) n (%)
Abdominal pain, all grades (Safety assessments; [9]): 3 (9.4) n (%)
Anaemia, Grade 3/4 (Safety assessments; [9]): 3 (9.4) n (%)
Anaemia, all grades (Safety assessments; [9]): 7 (21.9) n (%)
Asthenia, Grade 3/4 (Safety assessments; [9]): 2 (6.3) n (%)
Asthenia, all grades (Safety assessments; [9]): 14 (43.8) n (%)
Back pain, Grade 3/4 (Safety assessments; [9]): 1 (3.1) n (%)
Back pain, all grades (Safety assessments; [9]): 6 (18.8) n (%)
Blood albumin decreased, Grade 3/4 (Safety assessments; [9]): 1 (3.1) n (%)
Blood albumin decreased, all grades (Safety assessments; [9]): 2 (6.3) n (%)
Candida infection, Grade 3/4 (Safety assessments; [9]): 0 n (%)
Candida infection, all grades (Safety assessments; [9]): 2 (6.3) n (%)
Constipation, Grade 3/4 (Safety assessments; [9]): 0 n (%)
Constipation, all grades (Safety assessments; [9]): 13 (40.6) n (%)
Cough, Grade 3/4 (Safety assessments; [9]): 0 n (%)
Cough, all grades (Safety assessments; [9]): 5 (15.6) n (%)
Decreased appetite, Grade 3/4 (Safety assessments; [9]): 1 (3.1) n (%)
Decreased appetite, all grades (Safety assessments; [9]): 7 (21.9) n (%)
Depression, Grade 3/4 (Safety assessments; [9]): 0 n (%)
Depression, all grades (Safety assessments; [9]): 2 (6.3) n (%)
Diarrhoea, Grade 3/4 (Safety assessments; [9]): 1 (3.1) n (%)
Diarrhoea, all grades (Safety assessments; [9]): 6 (18.8) n (%)
Dyspepsia, Grade 3/4 (Safety assessments; [9]): 0 n (%)
Dyspepsia, all grades (Safety assessments; [9]): 7 (21.9) n (%)
Dyspnoea, Grade 3/4 (Safety assessments; [9]): 2 (6.3) n (%)
Dyspnoea, all grades (Safety assessments; [9]): 6 (18.8) n (%)
Fatigue, Grade 3/4 (Safety assessments; [9]): 0 n (%)
Fatigue, all grades (Safety assessments; [9]): 4 (12.5) n (%)
Headache, Grade 3/4 (Safety assessments; [9]): 0 n (%)
Headache, all grades (Safety assessments; [9]): 2 (6.3) n (%)
Hypotension, Grade 3/4 (Safety assessments; [9]): 1 (3.1) n (%)
Hypotension, all grades (Safety assessments; [9]): 2 (6.3) n (%)
Increased blood bilirubin, Grade 3/4 (Safety assessments; [9]): 1 (3.1) n (%)
Increased blood bilirubin, all grades (Safety assessments; [9]): 5 (15.6) n (%)
Lymphocyte count decreased, Grade 3/4 (Safety assessments; [9]): 1 (3.1) n (%)
Lymphocyte count decreased, all grades (Safety assessments; [9]): 2 (6.3) n (%)
Nausea, Grade 3/4 (Safety assessments; [9]): 2 (6.3) n (%)
Nausea, all grades (Safety assessments; [9]): 18 (56.3) n (%)
Oedema peripheral, Grade 3/4 (Safety assessments; [9]): 0 n (%)
Oedema peripheral, all grades (Safety assessments; [9]): 9 (28.1) n (%)
Pulmonary embolism, Grade 3/4 (Safety assessments; [9]): 3 (9.4) n (%)
Pulmonary embolism, all grades (Safety assessments; [9]): 3 (9.4) n (%)
Pyrexia, Grade 3/4 (Safety assessments; [9]): 1 (3.1) n (%)
Pyrexia, all grades (Safety assessments; [9]): 8 (25.0) n (%)
Rash, Grade 3/4 (Safety assessments; [9]): 0 n (%)
Rash, all grades (Safety assessments; [9]): 2 (6.3) n (%)
Respiratory tract infection, Grade 3/4 (Safety assessments; [9]): 1 (3.1) n (%)
Respiratory tract infection, all grades (Safety assessments; [9]): 5 (15.6) n (%)
Total adverse events, Grade 3/4 (Safety assessments; [9]): 18 (56.3) n (%)
Total adverse events, all grades (Safety assessments; [9]): 32 (100) n (%)
Urinary tract infection, Grade 3/4 (Safety assessments; [9]): 0 n (%)
Urinary tract infection, all grades (Safety assessments; [9]): 3 (9.4) n (%)
Vertigo, Grade 3/4 (Safety assessments; [9]): 0 n (%)
Vertigo, all grades (Safety assessments; [9]): 2 (6.3) n (%)
Vitamin K decreased, Grade 3/4 (Safety assessments; [9]): 1 (3.1) n (%)
Vitamin K decreased, all grades (Safety assessments; [9]): 3 (9.4) n (%)
Vomiting, Grade 3/4 (Safety assessments; [9]): 2 (6.3) n (%)
Vomiting, all grades (Safety assessments; [9]): 13 (40.6) n (%)
Weight decreased, Grade 3/4 (Safety assessments; [9]): 0 n (%)
Weight decreased, all grades (Safety assessments; [9]): 2 (6.3) n (%)
anaemia, Grade 3/4, patients (Safety assessments; [9]): 9.4%
anaemia, all grades, patients (Safety assessments; [9]): 21.9%
asthenia, Grade 3/4, patients (Safety assessments; [9]): 6.3%
asthenia, all grades, patients (Safety assessments; [9]): 43.8%
constipation, all grades, patients (Safety assessments; [9]): 40.6%
decreased appetite, all grades, patients (Safety assessments; [9]): 21.9%
dyspepsia, all grades, patients (Safety assessments; [9]): 21.9%
dyspnoea, Grade 3/4, patients (Safety assessments; [9]): 6.3%
nausea, Grade 3/4, patients (Safety assessments; [9]): 6.3%
nausea, all grades, patients (Safety assessments; [9]): 56.3%
patients with Grade 3/4 AEs (Safety assessments; [9]): 56.3%
patients with Grade 3/4 SAEs (Safety assessments; [9]): 40.6%
patients with SAEs of any grade (Safety assessments; [9]): 53.1%
peripheral oedema, all grades, patients (Safety assessments; [9]): 28.1%
pulmonary embolism, Grade 3/4, patients (Safety assessments; [9]): 9.4%
pyrexia, all grades, patients (Safety assessments; [9]): 25%
vomiting, Grade 3/4, patients (Safety assessments; [9]): 6.3%
vomiting, all grades, patients (Safety assessments; [9]): 40.6%
enrolled patients who experienced at least 1 AE (Safety assessments; regardless of study drug relationship, 32 enrolled): 32 patients
serum creatinine change (Safety assessments; some subjects, none clinically relevant or reported as AE): low‐grade creatinine increase
estimated maximum luminal concentration in the gut [4]: approximately 3880 μM
IC50 (p‐glycoprotein (P‐gp); read-out: IC50 for inhibition of P‐gp): 12 µM
Ki (p‐glycoprotein (P‐gp); read-out: Ki for P‐gp, ref data on file): 12 µM
IC50 ([5]; read-out: IC50 for inhibition of BCRP): 16.4 µM
Ki ([5]; read-out: Ki for BCRP, ref data on file): 8.2 µM
Ki [6]: 5.1 µM
Ki (OATP1B3): 5.2 µM
steady state expected to be reached by ([7]; consecutive twice daily dosing): ≤ 3 days
time to maximum plasma concentration (Tmax) ([7]; oral administration): 1 to 2 h
cystatin C level following capmatinib treatment [8]: No change
